What was measured:
[1] = Growth inhibition of human SF539 cells assessed as cell growth at 10^-8 M incubated for 48 hrs by sulforhodamine B assay; type: functional; settings: SF-539, 48 h, read-out: Activity
SR = assay: Growth inhibition of human SR cells incubated for 48 hrs by sulforhodamine B assay; type: functional
Outline: (§1)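 Cells were plated at 5,000–40,000 per well according to doubling time and preincubated 24 h at 37 °C in 5% CO2; time-zero plates were then TCA-fixed. Five concentrations (10-fold or ½-log dilutions, DMSO stock) were incubated 48 h. Cells were TCA-fixed, stained with 0.4% SRB and read at 515 nm. GI50 was taken where [(Ti−Tz)/(C−Tz)]×100 = 50.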

KM12 = assay: Growth inhibition of human KM12 cells assessed as cell growth at 10^-8 M incubated for 48 hrs by sulforhodamine B assay; type: functional; settings: KM12, 48 h, read-out: Activity
[2] = Growth inhibition of human non-small cell lung cancer cells incubated for 48 hrs by sulforhodamine B assay; type: functional; settings: Cancer cell lines; for CC50: read-out: LC50 (the source's name)
SK-MEL-2 = assay: Growth inhibition of human SK-MEL-2 cells incubated for 48 hrs by sulforhodamine B assay; type: functional; settings: SK-MEL-2, 48 h; outline: as §1
[3] = Growth inhibition of human HCT116 cells assessed as cell growth at 10^-7 M incubated for 48 hrs by sulforhodamine B assay; type: functional; settings: HCT-116, 48 h, read-out: Activity
Outline: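 Cells seeded at 5,000–40,000/well according to doubling time and preincubated 24 h at 37 °C, 5% CO2. Time-zero plates were TCA-fixed. DMSO concentrate was diluted in medium with 50 µg/ml gentamicin to give five concentrations (10-fold or ½ log steps), then exposed 48 h. Cells were TCA-fixed, stained with 0.4% SRB and read at 515 nm. Percent growth was taken against time-zero and control; GI50, TGI and LC50 derived.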

MDA-MB-468 = assay: Growth inhibition of human MDA-MB-468 cells incubated for 48 hrs by sulforhodamine B assay; type: functional; settings: MDA-MB-468, 48 h; outline: as §1
[4] = Growth inhibition of human PC3 cells incubated for 48 hrs by sulforhodamine B assay; type: functional; settings: PC-3, 48 h; outline: as §1
T47D = assay: Growth inhibition of human T47D cells assessed as cell growth at 10^-5 M incubated for 48 hrs by sulforhodamine B assay; type: functional; settings: read-out: Activity
786-0 = assay: Growth inhibition of human 786-0 cells assessed as cell growth at 10^-8 M incubated for 48 hrs by sulforhodamine B assay; type: functional; settings: 786-0, 48 h, read-out: Activity
Outline: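 Five-dose assay: five concentrations from 10-fold or ½-log serial dilutions. Cells are plated at 5,000–40,000 per well according to doubling time, grown 24 h, then exposed 48 h at 37 °C, 5% CO₂. Fixed with cold 50% TCA (final addition) for 60 min at 4 °C and stained with 0.4% SRB in 1% acetic acid. Bound dye is solubilized in 10 mM Tris base and read at 515 nm. GI₅₀ is where [(Ti−Tz)/(C−Tz)]×100 = 50, with a time-zero plate as Tz.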

[5] = Growth inhibition of human TK10 cells assessed as cell growth at 10^-8 M incubated for 48 hrs by sulforhodamine B assay; type: functional; settings: TK-10, 48 h, read-out: Activity
K562 [6] = assay: Growth inhibition of human K562 cells assessed as cell growth at 10^-5 M incubated for 48 hrs by sulforhodamine B assay; type: functional; settings: K562, 48 h, read-out: Activity
[7] = Growth inhibition of human IGROV1 cells assessed as cell growth at 10 uM incubated for 48 hrs by sulforhodamine B assay; type: functional; settings: IGROV-1, 48 h, read-out: Activity
[8] = Growth inhibition of human HL-60(TB) cells incubated for 48 hrs by sulforhodamine B assay; type: functional; settings: HL-60, 48 h
Outline: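 Five-concentration, 48 h SRB screen (10-fold or ½-log dilutions from a 400× DMSO concentrate; 24 h preincubation at 37 °C, 5% CO₂; time-zero plate; A515). GI50 was solved from (Ti−Tz)/(C−Tz)×100 = 50. TGI was taken where Ti = Tz, and LC50 from (Ti−Tz)/[…].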

[9] = Growth inhibition of human RPMI8226 cells assessed as cell growth at 10^-6 M incubated for 48 hrs by sulforhodamine B assay; type: functional; settings: RPMI-8226, 48 h, read-out: Activity
[10] = Growth inhibition of human HOP92 cells assessed as cell growth at 10^-4 M incubated for 48 hrs by sulforhodamine B assay; type: functional; settings: HOP-92, 48 h, read-out: Activity
[11] = Growth inhibition of human SNB19 cells assessed as cell growth at 10^-5 M incubated for 48 hrs by sulforhodamine B assay; type: functional; settings: SNB-19, 48 h, read-out: Activity
K562 [12] = assay: Growth inhibition of human K562 cells assessed as cell growth at 10^-7 M incubated for 48 hrs by sulforhodamine B assay; type: functional; settings: K562, 48 h, read-out: Activity
Albumin = Albumin (Bos taurus, UniProt P02769); assay: Binding affinity to bovine serum albumin assessed as binding constant in emission spectra by Benesie-Hildebrand plot analysis; type: ADME; settings: cattle, isolated protein
Outline: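 BSA, 10 µM, in 0.1 M phosphate buffer pH 7.4, titrated with compound (0–20 µM per the figure; diluted from 10⁻³ mol L⁻¹ DMSO stocks). Run at 300 K in a 1 cm quartz cell. UV spectra taken 200–800 nm after 5 min equilibration; fluorescence excited at 280 nm, emission 351 nm, slit 10 nm. K is the intercept/slope ratio of a linear fit of 1/(A₀−A) or 1/(F₀−F) vs 1/[compound].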

MDA-MB-435 = assay: Growth inhibition of human MDA-MB-435 cells assessed as cell growth at 10^-6 M incubated for 48 hrs by sulforhodamine B assay; type: functional; settings: MDA-MB-435, 48 h, read-out: Activity
U-251 = assay: Growth inhibition of human U251 cells assessed as cell growth at 10 uM incubated for 48 hrs by sulforhodamine B assay; type: functional; settings: U-251, 48 h, read-out: Activity
[13] = Growth inhibition of human leukemia cells incubated for 48 hrs by sulforhodamine B assay; type: functional; settings: Leukemia cell; for CC50: read-out: LC50 (the source's name)
[14] = read-out: LC50 (the source's name)
[15] = read-out: pLC50 (the source's name) (converted)

Chain of Albumin (P02769 whole entry): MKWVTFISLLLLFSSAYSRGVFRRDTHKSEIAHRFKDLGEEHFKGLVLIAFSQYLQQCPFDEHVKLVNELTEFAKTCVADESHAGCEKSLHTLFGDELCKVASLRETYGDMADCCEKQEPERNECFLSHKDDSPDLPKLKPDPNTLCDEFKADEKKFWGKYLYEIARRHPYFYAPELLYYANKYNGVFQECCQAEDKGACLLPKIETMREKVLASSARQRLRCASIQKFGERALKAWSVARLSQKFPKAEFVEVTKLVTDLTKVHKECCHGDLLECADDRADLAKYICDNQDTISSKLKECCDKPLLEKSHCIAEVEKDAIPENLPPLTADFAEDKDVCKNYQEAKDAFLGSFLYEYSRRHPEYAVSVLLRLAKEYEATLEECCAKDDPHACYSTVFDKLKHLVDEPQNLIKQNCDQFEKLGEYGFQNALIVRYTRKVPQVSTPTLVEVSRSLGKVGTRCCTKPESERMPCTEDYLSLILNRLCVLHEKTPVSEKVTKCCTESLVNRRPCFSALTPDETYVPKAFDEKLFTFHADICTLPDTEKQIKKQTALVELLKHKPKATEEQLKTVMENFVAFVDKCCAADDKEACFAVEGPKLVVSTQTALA

SMILES: c1ccc(-c2nc(Nc3ccc(-c4nc5ccccc5[nH]4)cc3)nc(N3CCOCC3)n2)cc1
- growth at 0.01 µM [1]: 98%
- GI50 (SR; read-out: GI50): 125 nM
- CC50 (SR; [14]): > 100000 nM
- TGI (SR; read-out: TGI): 555 nM
- GI50 (SR; read-out: pGI50 (converted)): 126 nM
- CC50 (SR; [15]): > 100000 nM
- TGI (SR; read-out: pTGI (converted)): 550 nM
- growth at 0.01 µM (KM12): 98%
- GI50 [2]: 1740 nM
- TGI [2]: 3670 nM
- CC50 [2]: 14200 nM
- GI50 (SK-MEL-2; read-out: GI50): 1970 nM
- CC50 (SK-MEL-2; [14]): 6550 nM
- TGI (SK-MEL-2; read-out: TGI): 3590 nM
- GI50 (SK-MEL-2; read-out: pGI50 (converted)): 1950 nM
- CC50 (SK-MEL-2; [15]): 6610 nM
- TGI (SK-MEL-2; read-out: pTGI (converted)): 3630 nM
- growth at 0.1 µM [3]: 100%
- GI50 (MDA-MB-468; read-out: GI50): 2130 nM
- CC50 (MDA-MB-468; [14]): 9030 nM
- TGI (MDA-MB-468; read-out: TGI): 4390 nM
- GI50 (MDA-MB-468; read-out: pGI50 (converted)): 2140 nM
- CC50 (MDA-MB-468; [15]): 9120 nM
- TGI (MDA-MB-468; read-out: pTGI (converted)): 4370 nM
- GI50 ([4]; read-out: GI50): 1800 nM
- CC50 [4, 14]: 7370 nM
- TGI ([4]; read-out: TGI): 3640 nM
- GI50 ([4]; read-out: pGI50 (converted)): 1820 nM
- CC50 [4, 15]: 7410 nM
- TGI ([4]; read-out: pTGI (converted)): 3630 nM
- growth at 10 µM (T47D): -56%
- growth at 0.01 µM (786-0): 99%
- growth at 0.01 µM [5]: 99%
- growth at 10 µM (K562 [6]): -54%
- growth at 10 µM [7]: -38.1%
- GI50 ([8]; read-out: GI50): 31 nM
- LC50 ([8]; read-out: LC50): 31200 nM
- TGI ([8]; read-out: TGI): 601 nM
- GI50 ([8]; read-out: pGI50 (converted)): 30.9 nM
- LC50 ([8]; read-out: pLC50 (converted)): 30900 nM
- TGI ([8]; read-out: pTGI (converted)): 603 nM
- growth at 1 µM [9]: 54%
- growth at 100 µM [10]: -85%
- growth at 10 µM [11]: -53%
- growth at 0.1 µM (K562 [12]): 96%
- K (Albumin): 3.2 ×10⁴ /M
- growth at 1 µM (MDA-MB-435): 96%
- growth at 10 µM (U-251): -67.5%
- GI50 [13]: 570 nM
- TGI [13]: 2170 nM
- CC50 [13]: 16300 nM

SMILES: Clc1ccc(-c2nc(Nc3ccc(-c4nc5ccccc5[nH]4)cc3)nc(N3CCOCC3)n2)cc1
- growth at 0.01 µM [1]: 98%
- GI50 (SR; read-out: GI50): 31 nM
- CC50 (SR; [14]): > 100000 nM
- GI50 (SR; read-out: pGI50 (converted)): 30.9 nM
- CC50 (SR; [15]): > 100000 nM
- growth at 0.01 µM (KM12): 98%
- GI50 [2]: 1150 nM
- TGI [2]: 2590 nM
- CC50 [2]: 5580 nM
- GI50 (SK-MEL-2; read-out: GI50): 1800 nM
- TGI (SK-MEL-2; read-out: TGI): 3370 nM
- GI50 (SK-MEL-2; read-out: pGI50 (converted)): 1820 nM
- TGI (SK-MEL-2; read-out: pTGI (converted)): 3390 nM
- growth at 0.1 µM [3]: 93%
- GI50 (MDA-MB-468; read-out: GI50): 516 nM
- TGI (MDA-MB-468; read-out: TGI): 1820 nM
- GI50 (MDA-MB-468; read-out: pGI50 (converted)): 513 nM
- TGI (MDA-MB-468; read-out: pTGI (converted)): 1820 nM
- GI50 ([4]; read-out: GI50): 376 nM
- TGI ([4]; read-out: TGI): 1330 nM
- GI50 ([4]; read-out: pGI50 (converted)): 380 nM
- TGI ([4]; read-out: pTGI (converted)): 1320 nM
- growth at 10 µM (T47D): -62%
- growth at 0.01 µM (786-0): 99%
- growth at 0.01 µM [5]: 93%
- growth at 10 µM (K562 [6]): -70%
- growth at 10 µM [7]: -71.2%
- GI50 ([8]; read-out: GI50): 216 nM
- TGI ([8]; read-out: TGI): 567 nM
- GI50 ([8]; read-out: pGI50 (converted)): 214 nM
- TGI ([8]; read-out: pTGI (converted)): 562 nM
- growth at 1 µM [9]: -20%
- growth at 100 µM [10]: -67%
- growth at 10 µM [11]: -70%
- growth at 0.1 µM (K562 [12]): 92%
- K (Albumin): 4.2 ×10⁷ /M
- growth at 1 µM (MDA-MB-435): 36%
- growth at 10 µM (U-251): -93%
- GI50 [13]: 190 nM
- TGI [13]: 580 nM
- CC50 [13]: > 100000 nM

From ChEMBL document CHEMBL3808334, “Synthesis and in vitro evaluation of novel triazine analogues as anticancer agents and their interaction studies with bovine serum albumin” (Eur J Med Chem, 2016)
